Source: PMC3921891 (European journal of pharmacology, 2010)
Entries after “also recorded” stand apart in the source; their conditions may differ. Where two headings read alike, the source gives them in different places. Marks after values point to notes of the source that are not given here.

Tests used:
[1] = tested on: EGF receptor in NCI-H1299 cells; assay: EGF receptor tyrosine phosphorylation, Western blot, NCI-H1299 cells; type: cell-based, human
[2] = tested on: ERK (p42/p44 MAP kinase) in NCI-H1299 cells transfected with NMB receptor; assay: ERK tyrosine phosphorylation, Western blot; type: cell-based, human; settings: abstract statement
Outline: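 Monolayers of NCI-H1299 cells with transfected NMB receptor were held in SIT medium 3 h. Inhibitors or anti-growth-factor antibodies (5 µg/ml) were given for 30 min, then 0.1 µM NMB or BA1 for 2 min. Lysate (20 µg) was run on 4–20% gels and blotted with anti-phospho-ERK, with anti-ERK or anti-tubulin as loading controls. Detection was by ECL with densitometry.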

[3] = tested on: EGF receptor in NCI-H1299 cells transfected with NMB receptor; type: cell-based, human; settings: for effect of PP2 / GM6001 on NMB-induced EGF receptor transactivation: 10 µM inhibitor, densitometry of 3 experiments (Fig. 3B, C)
Outline: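 NCI-H1299 cells expressing transfected NMB receptor, grown to a monolayer, held in SIT medium 3 h. Inhibitors were added 30 min before stimulation with 0.1 µM NMB or BA1 for 2 min. Cells were lysed. 400 µg protein was immunoprecipitated overnight at 4°C with anti-phosphotyrosine, run on 4–20% SDS-PAGE and blotted with anti-EGF receptor. Alternatively, 20 µg extract was probed with anti-PY1068-EGF receptor. Detection was by ECL with densitometry.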

[4] = tested on: TGFα release from NCI-H1299 cells; assay: TGFα release, TGFα immunoassay; type: cell-based, human; settings: inhibitor pretreatment, NMB 100 nM
[5] = tested on: reactive oxygen species in NCI-H1299 cells; assay: Reactive oxygen species; type: cell-based, human; settings: for effect on BA1-induced reactive oxygen species / effect on basal reactive oxygen species: PP2 10 µM, GM6001 10 µM; for effect on BA1-induced reactive oxygen species / effect on H2O2-induced reactive oxygen species: NAC (5 mM), data not shown; for % Fluorescence Intensity, inhibitor alone (basal): PP2 10 µM or GM6001 (10 µM); for effect on basal reactive oxygen species: inhibitor alone
NCI-H1299 cells [6] = assay: MTT proliferation assay, NCI-H1299; type: cell-based, human
NCI-H1299 cells [7] = assay: Clonogenic assay, NCI-H1299; type: cell-based, human
lung cancer cells = settings: in vitro; ref Witta et al., 2006; Ono et al., 2004; Janmaat et al., 2003; cited from earlier work
NSCLC patients = settings: particularly a subgroup with EGF receptor mutations; no reference given; cited from earlier work
GRP receptor = settings: ref Jensen et al., 2008; Ashwood et al., 1998; cited from earlier work
NMB receptor = settings: ref Jensen et al., 2008; Ashwood et al., 1998; cited from earlier work
[8] = Tiron 5 mM, None = 100 ± 7, mean ± S.D. of 6 determinations

With COc1cc2ncnc(Nc3cccc(Cl)c3)c2cc1OC [AG1478, N-(3-Chlorophenyl)-6,7-dimethoxy-4-quinazolinamine] the “effect on NMB-induced EGF receptor tyrosine phosphorylation” value ([1]; AG1478 10 µg/ml, data not shown) was “inhibited” and the “effect on EGF receptor transactivation or ERK tyrosine phosphorylation caused by NMB-like peptides” value (“effect … by NMB-like peptides” for short) [2] was “inhibited”.
In the case of CNC(=O)[C@H](Cc1c[nH]c2ccccc12)NC(=O)[C@@H](CC(=O)NO)CC(C)C [GM6001, (R)-N4-Hydroxy-N1-[(S)-2-(1H–indol-3-yl)-1-methylcarbamoyl-ethyl]-2-isobutyl-succinamide], the “effect of PP2 / GM6001 on NMB-induced EGF receptor transactivation” value (“effect of PP2 / GM6001” below) [3] is reported as “markedly inhibited”, the “effect of PP2 / GM6001” value ([3]; listed as GM60001) is reported as “reduced significantly” and the “effect on NMB-induced TGFα secretion” value [4] is reported as “reversed”. The “effect on BA1-induced reactive oxygen species” value [5] was “inhibited the increase in reactive oxygen species”, the “% Fluorescence Intensity, inhibitor alone (basal)” value [5, 8] was 94 ± 4% and the “effect on basal reactive oxygen species” value ([5]; Tiron 5 mM) was “had little effect”.
In the case of O=S(=O)(O)c1cc(O)c(O)c(S(=O)(=O)O)c1 [Tiron], the “effect of Tiron on NMB-induced EGF receptor transactivation” value ([3]; 10 mM Tiron (Fig. 4D)) is reported as “significantly inhibited”, the “effect of Tiron on NMB-induced EGF receptor transactivation” value ([3]; 0.1 or 1 mM Tiron (Fig. 4C, D)) is reported as “had little effect” and the “effect of Tiron on NMB-induced EGF receptor transactivation, dose dependence” value ([3]; 0.1 to 10 mM Tiron (Fig. 4C)) is reported as “inhibited in a dose-dependent manner”. For the same molecule, the “effect on NMB-induced reactive oxygen species” value ([5]; Tiron 5 mM) was “greatly reduced”, the “% Fluorescence Intensity, inhibitor + H2O2” value ([5]; Tiron 5 mM 30 min prior to H2O2 10 µM, 2 hour, mean ± S.D. of 6 determinations, P < 0.01) was 200 ± 14 ^b % and the “% Fluorescence Intensity, inhibitor + NMB” value ([5]; Tiron 5 mM 30 min prior to NMB 0.1 µM, 2 hour, mean ± S.D. of 6 determinations) was 92 ± 9%. The “% Fluorescence Intensity, inhibitor alone (basal)” value [5, 8] was 82 ± 11%, the “effect on H2O2-induced reactive oxygen species” value ([5]; Tiron 5 mM) was “greatly reduced” and the “effect on basal reactive oxygen species” value ([5]; Tiron 5 mM) was “had little effect”.
In the case of bombesin, the “tyrosine phosphorylation of the 170 kDa EGF receptor” value ([1]; native NCI-H1299 cells, 0.1 µM (Fig. 1A)) is reported as “caused tyrosine phosphorylation of the 170 kDa EGF receptor” and the “increase in EGF receptor tyrosine phosphorylation” value ([1]; native NCI-H1299 cells, 0.1 µM, 2 min, densitometry analysis of 4 experiments (Fig. 1B)) is reported as 1.4 fold.
In the case of COc1cc2ncnc(Nc3ccc(Oc4ccccc4)cc3)c2cc1OC [PP2, 4-(4’-Phenoxyanilino)-6,7-dimethoxyquinzoline,6,7-Dimethoxy-N(4-phenoxyphenyl)-4-quinazolinamine], the “effect of PP2 / GM6001” value [3] is reported as “markedly inhibited; also recorded: reduced significantly”, the “effect on NMB-induced TGFα secretion” value [4] is reported as “reversed” and the “effect on BA1-induced reactive oxygen species” value [5] is reported as “inhibited the increase in reactive oxygen species”. For the same molecule, the “% Fluorescence Intensity, inhibitor alone (basal)” value [5, 8] was 93 ± 5% and the “effect on basal reactive oxygen species” value ([5]; Tiron 5 mM) was “had little effect”.
In the case of COc1cc2ncnc(Nc3ccc(F)c(Cl)c3)c2cc1OCCCN1CCOCC1 [gefitinib], the “effect … by NMB-like peptides” value [2] is reported as “inhibited”, the “effect on proliferation at 1 and 3 µg/ml” value (NCI-H1299 cells [6]; gefitinib 1 and 3 µg/ml) is reported as “having no effect” and the “effect on colony number and size” value (NCI-H1299 cells [7]; 1 µg/ml gefitinib, 2 weeks (Fig. 5B3)) is reported as “slightly reduced colony number and size”. For the same molecule, the “variation of sensitivity of lung cancer cells to gefitinib” value (lung cancer cells) was “up to 2700 fold” and the NSCLC patients responding (NSCLC patients) was 10%.
For OO [H2O2], the “generation of reactive oxygen species” value ([5]; BA1 0.1 µM, NMB 0.1 µM or H2O2 10 µM) was “significantly increased” and the “% Fluorescence Intensity, stimulus alone” value ([5]; NMB 0.1 µM, H2O2 10 µM or BA1 0.1 µM, 2 hour, None = 100 ± 7, mean ± S.D. of 6 determinations, P < 0.01) was 589 ± 60 ^b %.
With CC(=O)N[C@@H](CS)C(=O)O [NAC, N-acetylcysteine] the “effect of NAC on NMB-induced EGF receptor tyrosine phosphorylation” value ([3]; 5 mM NAC pretreatment, NMB 0.1 µM, 4 experiments (Fig. 4A, B)) was “inhibited”, the “effect on BA1-induced reactive oxygen species” value [5] was “reduced” and the “effect on H2O2-induced reactive oxygen species” value ([5]; Tiron 5 mM) was “reduced”.
In the case of COc1ccc(C2(CNC(=O)[C@](C)(Cc3c[nH]c4ccccc34)NC(=O)Nc3ccc([N+](=O)[O-])cc3)CCCCC2)nc1 [PD176252], the “affinity for GRP receptor” value (GRP receptor) is given as “high affinity” and the “affinity for NMB receptor” value (NMB receptor) is given as “high affinity”.
With C[C@@](Cc1c[nH]c2ccccc12)(NC(=O)Nc1ccc([N+](=O)[O-])cc1)C(=O)NCC1(c2ccccn2)CCCCC1 [PD168368] the “effect on BA1-induced EGF receptor tyrosine phosphorylation” value ([3]; 1 µM antagonist, 30 min pretreatment, 100 nM BA1, 4 experiments (Fig. 1D)) was “significantly reversed”, the “effect on NMB-induced EGF receptor transactivation” value ([3]; data not shown) was “antagonized the ability of NMB to cause EGF receptor transactivation” and the “effect … by NMB-like peptides” value [2] was “inhibited”. The “effect of 3 µM PD168368 on the gefitinib dose response curve” value (NCI-H1299 cells [6]; 3 µM PD168368, relative to no additions) was “shifted to the left”, the “effect of PD168368 alone on proliferation” value (NCI-H1299 cells [6]; PD168368 alone, mean of 8 determinations (Fig. 5A)) was “inhibited the proliferation of NCI-H1299 cells in a dose-dependent manner” and the “effect of PD168368 on the gefitinib dose-response curve” value (NCI-H1299 cells [6]; increasing concentrations of PD168368 with gefitinib (Fig. 5A)) was “progressive shift to the left of the gefitinib dose-response curve”. For the same molecule, the “effect on colony formation” value (NCI-H1299 cells [7]; 0.3 µM PD168368, 2 weeks (Fig. 5B2)) was “had little effect on colony formation”.
